ChEMBL document CHEMBL1140413, “Synthesis and in vitro evaluation of inhibitors of intestinal cholesterol absorption” (2005)

test system: Cricetinae gen. sp.; assay: Effective dose required for reduction of liver cholesterol ester using 7-day cholesterol-fed hamster model; assay type: functional; conditions: 168 h

| SMILES | ED50 [mg/kg/day] |
| --- | --- |
| O=C1[C@H](CC[C@H](O)c2ccc(F)cc2)[C@@H](c2ccc(O)cc2)N1c1ccc(F)cc1 [EZETIMIBE] | 0.04 |
| COc1ccc([C@@H]2[C@@H](CCCc3ccccc3)C(=O)N2c2ccc(OC)cc2)cc1 [SCH-48461] | 2.2 |

species: Oryctolagus cuniculus; assay: Percent inhibition against cholesterol absorption in brush border membrane vesicle using rabbit small intestine at concentration of 6 uM; assay type: functional; conditions: not given
How it was run: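 Cholesterol uptake into brush border membrane vesicles prepared from rabbit whole small intestine, with membrane receptors left intact. Test compounds at a nominal 6 µM; read-out is % inhibition of cholesterol uptake. Average standard deviations ±3% inhibition.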

| SMILES | inhibition [%] |
| --- | --- |
| O=S(=O)(CC1OC(CO)C(O)C(O)C1O)Oc1ccc([C@@H]2[C@@H](CCC(O)c3ccc(F)cc3)CN2c2ccc(F)cc2)cc1 (stereo partly specified) | 20 |
| O=C1[C@H](CCC(O)c2ccc(F)cc2)[C@@H](c2ccc(OCC3OC(CO)C(O)C(O)C3O)cc2)N1c1ccc(F)cc1 (stereo partly specified) | 15 |
| O=C1[C@H](CC[C@H](O)c2ccc(F)cc2)[C@@H](c2ccc(O)cc2)N1c1ccc(F)cc1 [EZETIMIBE] | 16 |
| O=C1[C@H](CC[C@H](O)c2ccc(F)cc2)[C@@H](c2ccc(OS(=O)(=O)C[C@@H]3O[C@H](CO)[C@@H](O[C@@H]4O[C@H](CO)[C@@H](O)[C@@H](O)[C@H]4O)[C@@H](O)[C@H]3O)cc2)N1c1ccc(F)cc1 | 41 |
| Fc1ccc(N2C[C@H](CCCc3ccccc3)[C@H]2c2ccccc2)cc1 (racemic) | 2 |
| COC1OC(CS(=O)(=O)Oc2ccc([C@@H]3[C@@H](CCC(O)c4ccc(F)cc4)CN3c3ccc(F)cc3)cc2)C(O)C(O)C1O (stereo partly specified) | 27 |
| O=C(O)[C@H]1O[C@@H](Oc2ccc([C@@H]3[C@@H](CCC(O)c4ccc(F)cc4)C(=O)N3c3ccc(F)cc3)cc2)[C@H](O)[C@H](O)[C@@H]1O (stereo partly specified) | 19 |
| O=C1[C@H](CCCc2ccc(F)cc2)[C@@H](c2ccc(O[C@@H]3O[C@H](CO)[C@@H](O[C@@H]4O[C@H](CO)[C@@H](O)[C@@H](O)[C@H]4O)[C@@H](O)[C@H]3O)cc2)N1c1ccc(F)cc1 | 3 |
| COC1OC(CS(=O)(=O)Oc2ccc(C[C@@H](CCC(O)c3ccc(F)cc3)CNc3ccc(F)cc3)cc2)C(O)C(O)C1O (stereo partly specified) | 3 |
| O=C1[C@H](CCC(O)c2ccc(F)cc2)[C@@H](c2ccc(O[C@@H]3O[C@H](CO)[C@@H](O[C@@H]4O[C@H](CO)[C@@H](O)[C@@H](O)[C@H]4O)[C@@H](O)[C@H]3O)cc2)N1c1ccc(F)cc1 (stereo partly specified) | 27 |
| CS(=O)(=O)Oc1ccc([C@@H]2[C@@H](CCC(O)c3ccc(F)cc3)CN2c2ccc(F)cc2)cc1 (stereo partly specified) | 22 |
| O=C1[C@H](CCC(O)c2ccc(F)cc2)[C@@H](c2ccc(OS(=O)(=O)c3ccccc3)cc2)N1c1ccc(F)cc1 (stereo partly specified) | 26 |
| CS(=O)(=O)Oc1ccc(C[C@@H](CCC(O)c2ccc(F)cc2)CNc2ccc(F)cc2)cc1 (stereo partly specified) | -2 |
| O=C1[C@H](CCC(O)c2ccc(F)cc2)[C@@H](c2ccc(OS(=O)(=O)CC3OC(CO)C(O)C(O)C3O)cc2)N1c1ccc(F)cc1 (stereo partly specified) | 15 |
| CO[C@H]1O[C@@H](COc2ccc([C@@H]3[C@@H](CC[C@H](O)c4ccc(F)cc4)C(=O)N3c3ccc(F)cc3)cc2)[C@@H](O)[C@H](O)[C@@H]1O | 13 |
| O=C1[C@H](CC[C@H](O)c2ccc(F)cc2)[C@@H](c2ccc(OC[C@@H]3O[C@H](CO)[C@@H](O[C@@H]4O[C@H](CO)[C@@H](O)[C@@H](O)[C@H]4O)[C@@H](O)[C@H]3O)cc2)N1c1ccc(F)cc1 | 28 |
| COC1OC(CS(=O)(=O)Oc2ccc([C@@H]3[C@@H](CCCc4ccc(F)cc4)CN3c3ccc(F)cc3)cc2)C(O)C(O)C1O (stereo partly specified) | 4 |
| O=S(=O)(Oc1ccc([C@@H]2[C@@H](CCC(O)c3ccc(F)cc3)CN2c2ccc(F)cc2)cc1)c1ccccc1 (stereo partly specified) | 19 |
| COC1OC(CS(=O)(=O)Oc2ccc([C@@H]3[C@@H](CCC(O)c4ccc(F)cc4)C(=O)N3c3ccc(F)cc3)cc2)C(O)C(O)C1O (stereo partly specified) | 20 |
| O=C1[C@H](CCCc2ccccc2)[C@@H](c2ccccc2)N1c1ccc(F)cc1 (racemic) | 2 |
| CS(=O)(=O)Oc1ccc([C@@H]2[C@@H](CCC(O)c3ccc(F)cc3)C(=O)N2c2ccc(F)cc2)cc1 (stereo partly specified) | 30 |
| O=C1[C@H](CCCc2ccc(F)cc2)[C@@H](c2ccc(OS(=O)(=O)C[C@@H]3O[C@H](CO)[C@@H](O[C@@H]4O[C@H](CO)[C@@H](O)[C@@H](O)[C@H]4O)[C@@H](O)[C@H]3O)cc2)N1c1ccc(F)cc1 | 10 |
| CC(C)(C)Oc1ccc([C@@H]2[C@@H](CCC(O)c3ccc(F)cc3)C(=O)N2c2ccc(F)cc2)cc1 (stereo partly specified) | 10 |
| O=C1[C@H](CC[C@H](O)c2ccc(F)cc2)[C@@H](c2ccc(O[C@@H]3O[C@H](CO)[C@@H](O)[C@@H](O)[C@H]3O)cc2)N1c1ccc(F)cc1 | 14 |
